Where two headings read alike, the source gives them in different places. Each block holds one molecule with its values, some of them ahead of it.
How the values were obtained:
[1] = test system: patients with right colon cancer; test: ICG fluorescence lymphography in robotic right hemicolectomy; type: in vivo, human; settings: 9 patients
Summary of the method: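 Right colon cancer patients had robotic right hemicolectomy with complete mesocolic excision, in two arms of 9. One arm received intraoperative submucosal ICG injection, and fluorescence guided the lymphadenectomy. The comparison arm had standard technique without ICG. ICG-related complications were recorded, with histological nodal staging afterwards.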

[2] = test system: patients scheduled for laparoscopic cholecystectomy; test: Near-infrared fluorescence cholangiography at a very low dose of ICG; type: in vivo, human; settings: n = 44
Summary of the method: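 Prospective study of patients scheduled for laparoscopic cholecystectomy. Each received 0.25 mg ICG intravenously after anaesthetic induction, then NIR fluorescence cholangiography in endoscope overlay mode. Visualisation of the cystic duct, common bile duct and their junction was recorded before and after Calot's triangle dissection. Also recorded: hepatic hyperluminescence, adverse reactions and surgeon satisfaction on a visual analogue scale.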

[3] = test system: patients with symptomatic cholelithiasis or acute cholecystitis; test: Direct gallbladder ICG injection during laparoscopic cholecystectomy; type: in vivo, human; settings: 29 patients
Summary of the method: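 Prospective series of laparoscopic cholecystectomies. ICG was diluted in 10 cc sterile water and injected percutaneously into the gallbladder through a 22G fine needle under direct laparoscopic vision; 2–4 cc was given. Cystic, common bile and common hepatic ducts were recorded as identified or not, first after injection before dissection, then after dissection began.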

[4] = test system: patients with colorectal cancer; type: in vivo, human
Summary of the method: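 Prospective observational study of consecutive patients from 4/2019 undergoing robotic colorectal cancer surgery. The day before surgery, endoscopy delivered 3 mg ICG in 6 ml saline into the peritumoral submucosa as four 1.5 ml injections at the cardinal points. Fluorescence guided any extension of standard lymphadenectomy. Fluorescent extraregional nodes were counted per patient and by resection type.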

adrenal vein = test: Intraoperative ICG angiography in laparoscopic adrenal resection; type: in vivo, patients
[5] = test system: small bowel of large white pigs; type: in vivo, pig; settings: five pigs, baseline 0.74
[6] = test system: patients undergoing LRYGB; test: RCT of intraperitoneal local anesthetic in LRYGB with ERABS protocol; type: in vivo, human; settings: intraperitoneal ropivacaine 0.2% 100 mL; both groups
Summary of the method: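 Prospective double-blind randomised controlled pilot trial with an a-priori protocol: 120 laparoscopic Roux-en-Y gastric bypass patients under an established ERABS protocol. Patients were randomised to intraperitoneal ropivacaine 0.2% 100 mL or normal saline 100 mL. Adverse events were recorded in both arms.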

[7] = 0.25 mg ICG i.v. after anaesthetic induction
[8] = after ICG injection and before starting the dissection

ICG-related complications [1]: none
Compound: CC1(C)C(/C=C/C=C/C=C/C=C2\N(CCCCS(=O)(=O)O)c3ccc4ccccc4c3C2(C)C)=[N+](CCCCS(=O)(=O)[O-])c2ccc3ccccc3c21 [ICG, indocyanine green]
CBD identified by ICG NIRF-C [2, 7]: 100% | CD identified by ICG NIRF-C [2, 7]: 71% | CDBDJ identified by ICG NIRF-C [2, 7]: 84% | bile duct injuries or allergic reactions to ICG ([2]; 0.25 mg ICG i.v.): no bile duct injuries (BDIs) or allergic reactions to ICG | surgeries with surgeon satisfaction of 4/5 or 5/5 (VAS) ([2]; 0.25 mg ICG i.v.): ~90% | cases with common bile duct identified [3, 8]: 18 cases | cases with common hepatic duct identified [3, 8]: 9 cases | cases with common bile duct identified ([3]; after starting the dissection): 27 cases | cases with common hepatic duct identified ([3]; after starting the dissection): 14 cases | cases with cystic duct identified ([3]; after starting the dissection): all cases | patients with ICG-fluorescent lymphnodes observed ([4]; 3 mg ICG in 6 ml saline, peritumoral submucosal, day before surgery, 86/88): 97,7% | patients with fluorescent extraregional lymph nodes ([4]; 34 of 88 patients): 38,6% | ICG-injection related complication ([4]; 88 patients): No ICG-injection related complication occurred | patients with fluorescent extraregional lymph nodes ([4]; anterior rectal resections): 21/33 | patients with fluorescent extraregional lymph nodes ([4]; left hemicolectomies): 3/20 | mean number of retrieved extraregional fluorescent lymph nodes ([4]; range 1–8): 4 | patients with fluorescent extraregional lymph nodes ([4]; right hemicolectomies): 10/31 | cases in which ICG confirmed the adrenal vein (adrenal vein; laparoscopic right adrenal resection): 2/3 | cases in which ICG helped identify the vessel, after the dissection (adrenal vein; left laparoscopic adrenalectomy): 100%

Compound: NC[C@H](O)c1ccc(O)c(O)c1 [norepinephrine]
local capillary lactate (LCL) ([5]; first assessment): 0.82 mmol/L | local capillary lactate (LCL) ([5]; fourth assessment): 0.62 mmol/L | local capillary lactate (LCL) ([5]; second assessment): 0.64 mmol/L | local capillary lactate (LCL) ([5]; third assessment): 0.60 mmol/L

Compound: CCCN1CCCC[C@H]1C(=O)Nc1c(C)cccc1C [ropivacaine]
adverse events [6]: no adverse events

Reference: PMC9199482 (Surgical Endoscopy, 2022)
